Most compounds without a hit are left out; they make up all but 2.5% or so of the library.
ABCG2 inh = inhibitors of human ABCG2 transporter, ABCB1 counter-screen; Q9UNQ0; IgMXP3 cells, JC-1 efflux, flow cytometry; inhibition, % at 6.6 µM; 190,000 tested, 0.1% active;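 active means inhibition above 80%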;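 further: 0% = DMSO and 100% = nicardipine control wells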
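Test system: IgMXP3 cells (ABCG2) mixed with DDAO far-red-labelled CCRF-Adr cells (ABCB1). Reagent: JC-1 transporter substrate. Compound dosing: single test compound dose, 6.6 µM final. Times: 10 min compound exposure, 25 °C. Detection: flow cytometry of retained JC-1 fluorescence. Read-out basis: efflux inhibition in percent versus controls. Controls: nicardipine and DMSO wells.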
MEKK2 WT-MEK5 = raises or lowers MEK5 binding to wildtype human MEKK2 PB1 domain; Q9Y2U5; bead flow cytometry, Alexa488-MEK5 binding to MEKK2 WT; actives lie on both sides; binding response (% of control), % at 10 µM; 290,000 tested, 1.1% active; AID 1531; in the data active means binding response below about 67% or above about 130%
ABCB1 inh = human ABCB1 inhibition, ABCG2 as counter-screen | inhibition, % at 6.6 µM | P08183 | CCRF-Adr cells, JC-1 efflux, flow cytometry | 190,000 tested, 0.067% active; in the data active means inhibition above about 40%;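 further: 0% = vehicle and 100% = reference inhibitor; higher value means more JC-1 retained so stronger ABCB1 efflux block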
Target sequence (P08183 whole entry, looked up): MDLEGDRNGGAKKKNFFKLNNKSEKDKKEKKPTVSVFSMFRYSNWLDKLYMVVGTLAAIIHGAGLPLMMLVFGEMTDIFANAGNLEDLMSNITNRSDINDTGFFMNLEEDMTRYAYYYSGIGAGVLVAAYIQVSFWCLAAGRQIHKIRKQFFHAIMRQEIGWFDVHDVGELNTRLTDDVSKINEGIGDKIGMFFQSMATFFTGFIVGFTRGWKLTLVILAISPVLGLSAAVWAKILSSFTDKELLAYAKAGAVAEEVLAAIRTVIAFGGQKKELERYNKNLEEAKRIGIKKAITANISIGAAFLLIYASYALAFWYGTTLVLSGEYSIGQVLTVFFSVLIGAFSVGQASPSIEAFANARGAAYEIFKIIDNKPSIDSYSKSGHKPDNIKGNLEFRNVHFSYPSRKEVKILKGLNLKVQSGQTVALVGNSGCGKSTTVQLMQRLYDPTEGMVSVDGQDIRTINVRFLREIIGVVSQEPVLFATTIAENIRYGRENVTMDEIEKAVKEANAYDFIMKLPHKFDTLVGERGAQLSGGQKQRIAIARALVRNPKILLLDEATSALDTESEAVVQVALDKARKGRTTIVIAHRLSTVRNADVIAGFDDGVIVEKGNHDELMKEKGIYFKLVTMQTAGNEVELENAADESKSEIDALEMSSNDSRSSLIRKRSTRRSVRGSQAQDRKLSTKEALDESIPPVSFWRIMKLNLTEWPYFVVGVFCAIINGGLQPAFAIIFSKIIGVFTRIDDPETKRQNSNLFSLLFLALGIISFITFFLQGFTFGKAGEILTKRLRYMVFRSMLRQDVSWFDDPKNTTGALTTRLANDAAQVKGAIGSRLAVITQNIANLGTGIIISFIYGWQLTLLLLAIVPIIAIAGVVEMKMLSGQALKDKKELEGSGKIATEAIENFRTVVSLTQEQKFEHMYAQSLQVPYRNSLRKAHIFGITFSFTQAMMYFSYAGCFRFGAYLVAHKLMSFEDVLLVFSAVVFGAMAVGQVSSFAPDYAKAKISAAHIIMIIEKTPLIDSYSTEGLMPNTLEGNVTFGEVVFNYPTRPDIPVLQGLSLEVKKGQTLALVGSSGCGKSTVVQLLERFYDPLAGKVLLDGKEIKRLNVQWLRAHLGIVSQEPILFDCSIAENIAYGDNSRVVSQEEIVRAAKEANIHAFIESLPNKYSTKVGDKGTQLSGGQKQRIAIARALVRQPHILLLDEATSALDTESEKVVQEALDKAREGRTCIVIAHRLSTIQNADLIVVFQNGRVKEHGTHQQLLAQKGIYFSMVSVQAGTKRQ
MEKK3 PB1 HTS = raises or lowers MEK5 binding to the human MEKK3 PB1 domain | Q99759 | binding response (% of control), % at 10 µM | 290,000 tested, 1.4% active | bead-based flow cytometry, Alexa488-MEK5 binding to MEKK3; actives lie on both sides; 0 = blocked by unlabeled MEK5, 100 = vehicle;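 active means binding response more than 3 SD above or below the average of its plate-row segment, actives on both sides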;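 further: Alexa488 bead fluorescence after subtracting the streptavidin-only scavenger bead signal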
Efflux pump inh = antifungal efflux pump inhibition, Nile Red retention; inhibition, % at 10 µM; S. cerevisiae Candida pump triplex; AID 485275; 330,000 tested, 0.44% active;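 active means plate passing quality check with inhibition over a set limit, or well fluorescence over plate mean plus 4 SD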;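 further: Nile Red retained in pooled yeast measured as flow cytometry median fluorescence; 0% = buffer negative control and 100% = Enniatin B positive control; higher means more Nile Red kept so more efflux inhibition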
MEKK2mut PB1 HTS = signal of MEK5 binding to mutant human MEKK2 PB1 domain; bead flow cytometry, Alexa488-MEK5 binding to MEKK2 mutant; percent response, % at 10 µM; 290,000 tested, 0.35% active; AID 1530; in the data active means percent response above about 24%, passing the limit was not always enough
Yeast cmpd fluor = compound fluorescence in yeast efflux pump counter-screen. shares compounds with Efflux pump inh. S. cerevisiae AD/pABC3, flow cytometry. 1,700 tested, 4% active. fluorescence ratio to DMSO, % at 10 µM;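 active means fluorescence ratio to DMSO above its plate's cutoff, the plate mean ratio plus 5 SD, cut at about 210% in these data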;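 further: unstained yeast with no Nile Red so the signal is compound autofluorescence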
Mdr1 pump inh = Candida Mdr1 efflux pump inhibition; S. cerevisiae AD/CaMDR1, Nile Red efflux, flow cytometry; AID 588518; 1,700 tested, 1% active; inhibition, % at 10 µM; shares compounds with Efflux pump inh; in the data active means inhibition above about 26%;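 further: 0% = DMSO vehicle and 100% = reference inhibitor; higher means more Nile Red retained so more efflux inhibition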
Cdr2 pump inh = Candida Cdr2 efflux pump inhibition. shares compounds with Efflux pump inh. S. cerevisiae AD/CaCDR2, Nile Red retention, flow cytometry. Nile Red retention ratio vs DMSO, % at 10 µM. 1,700 tested, 4% active. AID 588520; in the data active means Nile Red retention ratio vs DMSO above about 190%;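 further: higher ratio means more blocking of Cdr2 efflux of the dye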
Cdr1 pump inh = blocks the Candida albicans Cdr1 efflux pump in yeast | AID 588522 | inhibition, % at 10 µM | shares compounds with Efflux pump inh | S. cerevisiae AD/CaCDR1, Nile Red efflux, flow cytometry | 1,700 tested, 1% active;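 active means inhibition above the screen-wide mean plus twice its standard deviation, cut at about 32% in these data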
The depositor's hits bear a star; . = no result given.

SMILES | ABCG2 inh | MEKK2 WT-MEK5 | ABCB1 inh | MEKK3 PB1 HTS | Efflux pump inh | MEKK2mut PB1 HTS | Yeast cmpd fluor | Mdr1 pump inh | Cdr2 pump inh | Cdr1 pump inh
Cc1ccc(C)c(OCc2nc3ccc(S(=O)(=O)Nc4c(C)n(C)n(-c5ccccc5)c4=O)cc3[nH]2)c1 | 7 | 94 | 0 | 98 | 0 | 4 | . | . | . | .
O=C(NNc1ccccc1)/C(=C\c1cccnc1)NC(=O)c1ccccc1 | . | 99 | . | 105 | 0 | 8 | . | . | . | .
O=C(NN1C(=O)/C(=C/c2cccs2)SC1=S)c1cccnc1 | . | 108 | . | 102 | 0 | 1 | 105 | 0 | 93 | 0
COCC(C)n1c(SCC(=O)NC(=O)NCc2ccccc2)nc2ccccc2c1=O (centres undefined) | . | . | . | . | 0 | . | . | . | . | .
CS(=O)(=O)Nc1nnc(Cc2ccccc2)s1 | 7 | 108 | 1 | 105 | 0 | 9 | . | . | . | .
CN(C(=O)c1cccc(S(=O)(=O)N2CCOCC2)c1)c1c(N)n(Cc2ccccc2)c(=O)[nH]c1=O | . | . | . | . | 0 | . | . | . | . | .
COc1ccc2[nH]c3c(c2c1)CCNC3(C)CCc1ccc(Cl)nc1 (centres undefined) | . | 119 | . | 103 | 0 | 10 | . | . | . | .
Cc1ccc(NC(=S)N(CCN2CCCCC2)Cc2ccco2)cc1Cl | 0 | 108 | 1 | 99 | 0 | 2 | . | . | . | .
COc1cccc2c(N/N=C/c3ccccc3)cc(C)nc12 | . | 102 | . | 100 | 0 | -3 | . | . | . | .
O=C(COC(=O)c1ccc(O)cc1O)NCCN1C(=O)CSC1=O | . | 102 | . | 103 | 0 | -7 | 100 | 0 | 97 | 0
COc1ccc(CCC(=O)NNC(=O)Cn2nc(C)cc2C)cc1 | . | 108 | . | 102 | 5.5* | 3 | 110 | 0 | 98 | 0
CCN1CCN(c2cc(C)c3cc(NC(=S)NCc4cccs4)ccc3n2)CC1 | -2 | 133 | -1 | 89 | 0 | 4 | . | . | . | .
CC(C)Cn1c(SCC(=O)c2ccc(Cl)s2)nnc1-c1ccco1 | 2 | 90 | 1 | 92 | 1.1* | -7 | 100 | 0 | 107 | 0
COc1cc(CCC(=O)Nc2ccc(Cl)c(C(F)(F)F)c2)cc(OC)c1OC | 0 | 96 | 0 | 95 | 0 | -1 | . | . | . | .
CC[N+](C)(C)CC/C=C1/c2ccccc2Sc2ccc(Cl)cc21 | . | 111 | . | 104 | 0 | 5 | 100 | 0 | 102 | 0
COC(=O)C1=C[C@@H](C(=O)OC)[C@@H]2C3=C(C(=O)[C@]2(CC(C)C)NC(=O)c2ccccc2)[C@H](C)n2c(=O)n(-c4ccccc4)c(=O)n2[C@@H]3C1 | . | 105 | . | 109 | 0 | 5 | . | . | . | .
CCCCCCCCC(=O)N/N=C(\C)c1cccnc1 | -2 | 98 | 0 | 103 | 0 | 1 | . | . | . | .
Cc1nc2ccccc2n1CCc1nc2c3ccccc3nc(SCC(=O)NCc3ccco3)n2n1 | 26 | 122 | 31 | 120 | 1.2* | 5 | 104 | 0 | 116 | 0
Cc1ccc(C(C)C)cc1OCC(=O)Nc1nnc(C2CC2)s1 | . | . | . | . | 0 | . | 101 | 0 | 106 | 0
O=c1[nH]nc(Cc2ccc3ccccc3n2)c2ccccc12 | 6 | 108 | 1 | 98 | 0 | 8 | . | . | . | .
CC(C)(CNC(=O)/C=C/c1ccc(F)cc1)CNC(=O)/C=C/c1ccc(F)cc1 | 47 | 103 | 2 | 103 | 13* | 13 | 106 | 0 | 103 | 0
Clc1ccc(-c2n[nH]c3c2CCC3)cc1Cl | 58 | 101 | 2 | 106 | 0.6* | 6 | 94 | 0 | 104 | 0
COCCCn1c(SCC(=O)OC2CCCCC2)nnc1-c1cccs1 | 7 | 95 | 1 | 95 | 1.3* | -7 | 96 | 0 | 120 | 0
CC(C)(C)NC(=O)C(=O)NNC(=O)COc1ccccc1 | 3 | 100 | 0 | 100 | 28* | 3 | 100 | 0 | 106 | 0
Cc1cccc(OS(=O)(=O)NC(=O)OCC2CCCN3CCCCC23)c1 (centres undefined) | 4 | 103 | 0 | 101 | 0 | 4 | . | . | . | .
SMILES | ABCG2 inh | MEKK2 WT-MEK5 | ABCB1 inh | MEKK3 PB1 HTS | Efflux pump inh | MEKK2mut PB1 HTS | Yeast cmpd fluor | Mdr1 pump inh | Cdr2 pump inh | Cdr1 pump inh
COc1ncccc1C(=O)NC1CCCc2c1cnn2-c1cc(C)cc(C)c1 (centres undefined) | . | 102 | . | 101 | 0 | 5 | 100 | 0 | 108 | 0
O=C1CC2(CCN(C(=O)c3ccc(F)cc3)CC2)Oc2ccccc21 | . | . | . | . | 0 | . | . | . | . | .
CCCSc1nnc(N)s1 | 1 | 98 | 0 | 101 | 18* | 0 | 118 | 1 | 155 | 1
CCN(CC)CC(C)OC(=O)c1ccccc1Cl (centres undefined) | -1 | 100 | 0 | 101 | 0 | -1 | . | . | . | .
OC(COCC1COc2ccccc2O1)CN1CCN(c2ccccc2)CC1 (centres undefined) | 2 | 106 | 1 | 103 | 1.0* | 7 | 101 | 0 | 97 | 0
CC1CC(C)CN(c2ncc3c(n2)CC(c2ccc(Cl)cc2)CC3=O)C1 (centres undefined) | 0 | 101 | 0 | 101 | 6.7* | -1 | 111 | 0 | 112 | 0
O=C(CSc1nnc(-c2ccc(O)cc2)n1Cc1ccccc1)NNC(=O)c1ccc(Br)cc1 | -2 | 97 | 0 | 97 | 0 | -1 | . | . | . | .
O=C(c1cc(COc2ccc(-n3cncn3)cc2)on1)N1CCCC1 | . | 91 | . | 94 | 9.9* | -10 | 105 | 0 | 106 | 0
NC1=NC[C@H](Cc2ccc(O)cc2)N1CCc1cc(C(F)(F)F)cc(C(F)(F)F)c1 | . | 94 | . | 89 | 0 | 8 | 105 | 0 | 100 | 0
CN1CCS/C1=C\C=C1/SC(=S)N(CC(=O)O)C1=O | 1 | 101 | 1 | 112 | . | 0 | . | . | . | .
Fc1ccccc1Nc1nc2c(s1)CCc1ccccc1-2 | 1 | 104 | 0 | 99 | . | 2 | . | . | . | .
CCc1nnc(SCC(=O)Nc2ccc3c(c2)OCO3)o1 | 1 | 100 | 0 | 100 | 0 | 3 | . | . | . | .
COc1ccc(C2/C=C\CN(Cc3ccc(N(C)C)cc3)CC(=O)N2Cc2ccc(F)cc2)cc1 (centres undefined) | . | 102 | . | 106 | 0 | 3 | . | . | . | .
Cc1ccc(S(=O)(=O)CCSc2nccn2C)cc1 | . | 85 | . | 88 | 3.3* | -27 | 98 | 0 | 99 | 0
COc1cccc(-c2c(C(=O)N/N=C(\C)c3ccc(Cl)s3)nnn2-c2nonc2N)c1 | . | 96 | . | 97 | 4.6* | -8 | 104 | 0 | 93 | 0
Cc1ccc(-c2nnc(N)s2)cc1 | 6 | 100 | 1 | 97 | 5.5* | 0 | 113 | 1 | 105 | 0

From PubChem
